Source: ChEMBL document CHEMBL1687716, “Pharmacokinetics of L-arginine in adults with moderately severe malaria” (Antimicrob Agents Chemother, 2008)

How the values were obtained:
[1] = system: Homo sapiens; test: Toxicity in patient with severe malaria assessed as effect on respiratory rate at 3 to 12 g, iv for 30 mins via infusion pump measured after drug infusion; format: organism-based; settings: in vivo, 0.5 h
[2] = Plasma concentration in patient with severe malaria at 6 g, iv for 30 mins via infusion pump; format: ADME, organism-based; settings: human
How it was run: (§1)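 Adults with moderately severe malaria, all on IV quinine, were placed in groups of 10 per dose. L-arginine was diluted in normal saline to 10% or less and given IV through an antecubital cannula over 30 min. Plasma was taken at 8–11 time points up to 24 h, separated within 30 min and stored at −70°C. Samples were ethanol-deproteinized with norleucine as internal standard, AccQFluor-derivatized and measured by HPLC. Peak was taken after the end of infusion.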

[3] = system: Homo sapiens; test: Toxicity in patient with severe malaria assessed as decrease of systolic blood pressure at 3 to 6 g, iv for 30 mins via infusion pump; format: organism-based, Artery; settings: in vivo, 0.5 h
How it was run: (§2)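 In adults with malaria on IV quinine, 10 per dose, systolic and diastolic blood pressure were recorded at baseline and immediately at the end of a 30-min IV L-arginine infusion (in saline, 10% or less). They were followed afterward to check return to baseline. Mean change was given with 95% CI and P value.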

[4] = Plasma concentration in patient with severe malaria at 3 g, iv for 30 mins via infusion pump; format: ADME, organism-based; settings: human; how it was run: as §1
[5] = system: Homo sapiens; test: Toxicity in patient with severe malaria assessed as effect on pulse rate at 3 to 12 g, iv for 30 mins via infusion pump measured during drug infusion; format: organism-based; settings: in vivo, 0.5 h
[6] = system: Homo sapiens; test: Toxicity in patient with severe malaria assessed as pain at drug infusion site at 3 to 12 g, iv for 30 mins via infusion pump; format: organism-based; settings: in vivo, 0.5 h
[7] = system: Homo sapiens; test: Toxicity in patient with severe malaria assessed as effect on pulse rate at 3 to 12 g, iv for 30 mins via infusion pump measured after drug infusion; format: organism-based; settings: in vivo, 0.5 h
[8] = Terminal half life in patient with severe malaria administered as iv for 30 mins via infusion pump; format: ADME, organism-based; settings: human, in vivo, read-out: beta t1/2 (converted)
How it was run: (§3)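 Half-lives came from a population model fitted in NONMEM (FOCE with interaction) to plasma HPLC levels from infused patients and from patients not given L-arginine. The model was two-compartment linear with first-order elimination and combined proportional and additive residual error. Baseline and natural recovery were fitted by a second-order polynomial. CV% was estimated by simulation assuming a log-normal distribution.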

[9] = system: Homo sapiens; test: Toxicity in patient with severe malaria assessed as decrease of diastolic blood pressure at 12 g, iv for 30 mins via infusion pump; format: organism-based, Artery; settings: in vivo, 0.5 h; how it was run: as §2
[10] = system: Homo sapiens; test: Toxicity in patient with severe malaria assessed as effect on respiratory rate at 3 to 12 g, iv for 30 mins via infusion pump measured during drug infusion; format: organism-based; settings: in vivo, 0.5 h
[11] = Primary phase half life in patient with severe malaria administered as iv for 30 mins via infusion pump; format: ADME, organism-based; settings: human, in vivo, read-out: alphat1/2; how it was run: as §3
[12] = system: Homo sapiens; test: Toxicity in patient with severe malaria assessed as decrease of systolic blood pressure at 12 g, iv for 30 mins via infusion pump; format: organism-based, Artery; settings: in vivo, 0.5 h; how it was run: as §2
[13] = Plasma concentration in patient with severe malaria at 12 g, iv for 30 mins via infusion pump; format: ADME, organism-based; settings: human; how it was run: as §1
[14] = system: Homo sapiens; test: Toxicity in patient with severe malaria assessed as inflammation at 3 to 12 g, iv for 30 mins via infusion pump; format: organism-based; settings: in vivo, 0.5 h
[15] = system: Homo sapiens; test: Toxicity in patient with severe malaria assessed as decrease of diastolic blood pressure at 3 to 6 g, iv for 30 mins via infusion pump; format: organism-based, Artery; settings: in vivo, 0.5 h; how it was run: as §2

Compound: N=C(N)NCCC[C@H](N)C(=O)O [ARGININE]
- Activity [1]: Non-toxic
- concentration at 0.5 h [2]: 809 µM
- Activity [3]: Non-toxic
- concentration at 0.5 h [4]: 288 µM
- Activity [5]: Non-toxic
- Activity [6]: Non-toxic
- Activity [7]: Non-toxic
- half-life [8]: 3.75 h
- Activity [9]: 5 mmHg
- Activity [10]: Non-toxic
- half-life [11]: 0.25 h
- Activity [12]: 5 mmHg
- concentration at 0.5 h [13]: 1310 µM
- Activity [14]: Non-toxic
- Activity [15]: Non-toxic
